Measured values reported in the EternaBench riboswitch data.

Test system: MS2 coat protein
Assay: apparent Kd, MS2 coat protein; higher = weaker binding; RNA-MaP array
Procedure, shortened: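 Sequenced DNA templates on an Illumina sequencing chip were transcribed into the designed RNAs. These were incubated at room temperature in Tris-HCl pH 7.5 buffer containing KCl, MgCl2, BSA, DTT, tRNA and Tween20 with fluorescently labeled MS2 coat protein at 1.5 nM to 3 μM, with or without input ligand. Apparent Kd is the median of binding-curve fits per cluster, and designs with fewer than 10 clusters measured were excluded.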

[1] = designed as: ON switch for flavin mononucleotide, no ligand
[2] = ligand present: flavin mononucleotide, designed as: ON switch for flavin mononucleotide
[3] = designed as: OFF switch for theophylline, no ligand
[4] = ligand present: theophylline, designed as: OFF switch for theophylline
[5] = designed as: ON switch for theophylline, no ligand
[6] = ligand present: theophylline, designed as: ON switch for theophylline
[7] = designed as: OFF switch for flavin mononucleotide, no ligand
[8] = ligand present: flavin mononucleotide, designed as: OFF switch for flavin mononucleotide

Row | Sequence | apparent Kd [1] | apparent Kd [2] | also measured
1 | ACGGGAGCAGAAGGAUAUAGGGUAGGUAUUAGACUAGAAGGACUCUUACAUGAGGAUCACCCAUGUAGUUCAGAAUGGGAAAUC | 45.5 nM | 40.4 nM | 
2 | AGCAGCCCUAAAGGAUAUUUGCGCGAGCAAAGCAAAGAAGGUUAAGGGUGGGCUUCAGAGACUACAUGAGGAUCACCCAUGUCC | 448 nM | 112 nM | 
3 | ACAUGGAGGACAGGAUAUCCAUCUGGCCACCACGGAGAAGGGUCCACCCGACAUGAGGAUCACCCAUGUAUCAACGUGAUGAGU | 23 nM | 18.1 nM | 
4 | GACACCGGUAUGGAGGAUAUGGGAGACAGUACAUGAGGAUCACCCAUGUCGUUAAGAAGAUAUCACCAGAAGGCCACUCGGUCGAG | 13.5 nM | 9.63 nM | 
5 | CGACACCAGGCAAUCCAUCACCCGGCUGAUACCAGCUCUUUUGGAAGCCCUUGGCAGCAGAGAACAUGAGGAUCACCCAUGUCAG |  |  | apparent Kd [3]: 14.6 nM; apparent Kd [4]: 21.2 nM
6 | GCACGAGUAAGACCUGACUUCAACAAUGAUACCAGACUAGUAAACGUCCCUUGGCAGCAUCAGACAUGAGGAUCACCCAUGUGGC |  |  | apparent Kd [3]: 27 nM; apparent Kd [4]: 29.4 nM
7 | GGCUGACAUGAGGAUCACCCAUGUAGUGAUACCAGUAAGAGAAUAUACCCUUGGCAGCACAGGUAACAACUCGUCUCCAAAGUAA |  |  | apparent Kd [5]: 42.7 nM; apparent Kd [6]: 78.9 nM
8 | CCUAUCAAACGAGGAUAUGUGCGGACAAGAAACACAGAAGGCGAACCACAUGAGGAUCACCCAUGUACGAAGACAAAGCAAGAA | 22.7 nM | 14.5 nM | 
9 | GAAGAACCCGGAGGAUAUGCAAAGGAACAUGAGGAUCACCCAUGUUUCUUUCGGAAAUCUAGUGAGCAGAAGGCCGAAAGGAAC | 13.1 nM | 7.95 nM | 
10 | AAUGGAAGGGAGAAGGCACGCUCUGUCGAACCGUGAGGAUAUCCAUCGGGUAAUAUACAUGAGGAUCACCCAUGUGGCGUCCAG | 25.8 nM | 14.6 nM | 
11 | UUAGGUGCAGGAUAUACAAGACUUAGUAGGAUACCAGACCUACAUGAGGAUCACCCAUGUAGAAGGGCAAUGCA |  |  | apparent Kd [7]: 20.6 nM; apparent Kd [8]: 16.9 nM
12 | UCCUUACACAUGAGGAUCACCCAUGUAUCCACAGGUUGAGGGCAGGAUAUACAUAAUUUGACCUUGUAGAAGGGCCUGACAAAA |  |  | apparent Kd [7]: 213 nM; apparent Kd [8]: 103 nM
13 | CCAGCUCUAUAGGAUAUUCUUGAUGAAGACACGGAAGAAGGAUAGACAUGAGGAUCACCCAUGUCCUUACAUGU |  |  | apparent Kd [7]: 19.4 nM; apparent Kd [8]: 17.3 nM
14 | UACUUUGUAUGCAAGGAUAUCCAGGAUUCUACAUGAGGAUCACCCAUGUCAAAUACUAUGCAACGGGAGAAGGUGCAUAACAUCAU | 16.5 nM | 12.2 nM | 
15 | AUUACCCAAGGAUAUUGCAAUUGAGACAUGAGGAUCACCCAUGUACUUCCGGGUGUCAAUCAAGAAGGUGGAUGUU |  |  | apparent Kd [7]: 23.1 nM; apparent Kd [8]: 20.9 nM
16 | AAAUCAAAGCAGAAGGAACAAUAAGCAUAAAGGUUAGGAUAUGCGUCAACGCAAAGUACAUGAGGAUCACCCAUGUUUAUAAGC | 7.37 nM | 6.77 nM | 
17 | AUCUGGUUACAAGGAUAUCCAAUGUAAACAAUAGGAGAAGGAGUGAAAAGACCUAGGAAAACAUGAGGAUCACCCAUGUAAUUA | 111 nM | 39.1 nM | 
18 | UCCACACAUGAGGAUCACCCAUGUUGAGAUACCAGUAAACCAAAAUACCCUUGGCAGCUCCUACGCUCUUACAGCGGGAAUAUCC |  |  | apparent Kd [5]: 15.8 nM; apparent Kd [6]: 23.1 nM
19 | UACGUGUUAGGAUAUCGAGUAGUAUGGCUGGCCUGCAAAACCGAGAAGGAACAUGAGGAUCACCCAUGUAUCUU |  |  | apparent Kd [7]: 8.05 nM; apparent Kd [8]: 11.3 nM
20 | GACAUCAUAGGAGGAUAUGUUUUCUAAAGACUGACAGAAGGCCAGAACAGUAAGAACAAAAGACAUGAGGAUCACCCAUGUGUU | 16.6 nM | 9.36 nM | 
